Reference: ChEMBL document CHEMBL1123879, “Synthesis and antiarrhythmic activity of novel 3-alkyl-1-[omega-[4-[(alkylsulfonyl)amino]phenyl]-omega- hydroxyalkyl]-1H-imidazolium salts and related compounds” (J Med Chem, 1987)

Legend:
Canis familiaris [1] = species: Canis familiaris; assay: (§1) Concentration that causes 20% increase in ADP95 (action potential duration at 95% repolarization) was determined on isolated canine cardiac Purkinje fibers; format: functional, Canis lupus familiaris, Purkinje fiber
Outline: (§2)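 Canine cardiac Purkinje fibres in gassed physiological saline (95% O2–5% CO2, pH 7.35–7.40) at 36 ± 0.5 °C. Paced at 1.0 Hz with 2 ms pulses at twice diastolic threshold. Intracellular microelectrode recording after up to 1 h of stabilisation; 30 min exposure per concentration; one compound per fibre, with vehicle controls. Readout is concentration giving a 20% change in APD95, or maximal APD95 change; log mean with 90% CI when n > 2.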

Canis familiaris [2] = species: Canis familiaris; assay: (§3) Concentration that causes 20% increase in functional refractory period (FRP) was determined on isolated canine ventricular muscle fibers; set-up: species or system Canis lupus familiaris, Muscle tissue
Outline: (§4)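 Canine right ventricular papillary muscle strips superfused with O2/CO2-gassed saline at 36 ± 0.5 °C. Bipolar electrogram recording. Stimulated at 4× diastolic threshold (2 ms pulses), equilibrated 60 min. FRP measured at 1000 ms cycle length by S2 after every tenth S1 at shortening intervals. Cumulative concentrations; one compound per strip, with vehicle controls. Readout is concentration giving a 20% FRP change, or maximal change; log mean with 90% CI when n > 2.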

Canis familiaris [3] = species: Canis familiaris; assay: Maximum observed change in ADP95 from control value was determined in isolated canine cardiac uM; format: functional, Canis lupus familiaris; outline: as §2
Canis familiaris [4] = species: Canis familiaris; assay: Maximum observed change in FRP from control was determined in isolated canine ventricular muscle fibers at a concentration of 100 uM; format: functional, Canis lupus familiaris, Muscle tissue; outline: as §4
Canis familiaris [5] = species: Canis familiaris; assay: as §3; details: Canis lupus familiaris; Muscle tissue; outline: as §4
Canis familiaris [6] = species: Canis familiaris; assay: as §1; format: functional; details: Canis lupus familiaris; Purkinje fiber; outline: as §2
Canis familiaris [7] = assay: In vivo intraduodenal activity in mongrel dogs was assessed by % change in heart rate (10 mg/kg administered intradermally); format: functional, Canis lupus familiaris; details: in the assay text read “intraduodenally” for “intradermally”
Outline: (§5)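 Healthy dogs (8–20 kg) of either sex, pentobarbital 30 mg/kg iv, ventilated, temperature held at 36 ± 0.5 °C. Compound given intraduodenally as suspension in 0.5% tragacanth. HR, BP and FRP measured at 45 min postdose; second dose if FRP/conduction change below 12%. Active dose means FRP change ≥ 12%; HR and BP given as % change, mean ± SEM.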

Canis familiaris [8] = assay: In vivo intraduodenal activity in mongrel dogs was assessed by % change in blood pressure (10 mg/kg administered intradermally); format: functional, Canis lupus familiaris, Artery; details: in the assay text read “intraduodenally” for “intradermally”; outline: as §5
Canis familiaris [9] = species: Canis familiaris; assay: Concentration that causes 20% increase in ADP95 (action potential duration at 95% repolarization) was determined on isolated canine cardiac Purkinje fibers at a concentration range 0.01-10 uM; format: functional, Canis lupus familiaris, Purkinje fiber; outline: as §2
Canis familiaris [10] = assay: In vivo antiarrhythmic efficacy in a programmed electrical stimulation (PES) model of mongrel dogs reported as number of animals effective at dose range of 0.1-10 mg/kg.; format: functional, Canis lupus familiaris, Heart
Outline: (§6)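 Mongrel dogs (8–17 kg) with two-stage LAD occlusion 24 h earlier, anesthetized with thiopental 15 mg/kg and ventilated; open chest. PES induces SVT/VF; two control arrhythmias 30 min apart. Compound given as 10-min iv infusion, PES repeated 20 min later, dose escalated while still inducible; noninducibility counts as effective. HR and BP reported as % change at effective dose, mean ± SEM.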

Canis familiaris [11] = assay: In vivo antiarrhythmic efficacy in a programmed electrical stimulation (PES) model of mongrel dogs expressed as percent change in heart rate at iv dose range of 0.1-10 mg/kg.; format: functional, Canis lupus familiaris; outline: as §6
Canis familiaris [12] = assay: In vivo antiarrhythmic efficacy in a programmed electrical stimulation (PES) model of mongrel dogs expressed as percent change in blood pressure at iv dose range of 0.1-10 mg/kg.; format: functional, Canis lupus familiaris; outline: as §6
Canis familiaris [13] = assay: In vivo antiarrhythmic efficacy in a programmed electrical stimulation (PES) model of mongrel dogs expressed as minimum effect dose (iv) at iv dose range of 0.1-10 mg/kg.; format: functional, Canis lupus familiaris, Heart; outline: as §6
Canis familiaris [14] = species: Canis familiaris; assay: Concentration that causes 20% increase in ADP95 (action potential duration at 95% repolarization) was determined on isolated canine cardiac Purkinje fibers at a dose range of 0.01-10 uM; format: functional, Canis lupus familiaris, Purkinje fiber; outline: as §2
[15] = Canis lupus familiaris, Muscle tissue

Compound: CCS(=O)(=O)Nc1ccc(C(O)Cn2cc[n+](C)c2)cc1.[Cl-] (configuration not stated)
- Activity (Canis familiaris [1]): 30 µM
- Activity (Canis familiaris [2]): 14.5 µM
- Max delta APD95 (Canis familiaris [3]): 27%
- Max delta FRP (Canis familiaris [4]): 27%

Compound: C[n+]1ccn(CC(=O)c2ccccc2)c1.[Br-]
- Activity (Canis familiaris [1]): 69 µM
- Activity (Canis familiaris [5]): Not recorded
- Max delta FRP (Canis familiaris [4]; [15]): Minimal effects

Compound: CC(C)[n+]1ccn(CC(=O)c2ccc(NS(C)(=O)=O)cc2)c1.[Cl-]
- Activity (Canis familiaris [5]): Not recorded
- Activity (Canis familiaris [6]): Not recorded
- Max delta APD95 (Canis familiaris [3]; Canis lupus familiaris): Minimal effects
- Max delta FRP (Canis familiaris [4]): 14%

Compound: C[n+]1ccn(CC(O)c2ccccc2)c1.[Br-] (configuration not stated)
- Activity (Canis familiaris [6]): Not recorded
- Activity (Canis familiaris [2]): 50 µM
- Max delta APD95 (Canis familiaris [3]): 12%
- Max delta FRP (Canis familiaris [4]): 22%

Compound: C[n+]1ccn(CCC(O)c2ccc(NS(C)(=O)=O)cc2)c1.[Cl-] (configuration not stated)
- Activity (Canis familiaris [6]): Not recorded
- Activity (Canis familiaris [2]): 100 µM
- Max delta APD95 (Canis familiaris [3]; Canis lupus familiaris): Minimal effects
- Max delta FRP (Canis familiaris [4]): 20%

Compound: CCCCCCC[n+]1ccn(CC(O)c2ccc(NS(C)(=O)=O)cc2)c1.O=P([O-])(O)O (configuration not stated)
- Activity (Canis familiaris [1]): 2.8 µM
- Heart rate (Canis familiaris [7]): -10%
- Activity (Canis familiaris [2]): 9 µM
- Max delta APD95 (Canis familiaris [3]): 50%
- Blood pressure (Canis familiaris [8]): 6%
- Max delta FRP (Canis familiaris [4]): 24%

Compound: C[n+]1ccn(CCC(=O)c2ccc(NS(C)(=O)=O)cc2)c1.[Cl-]
- Activity (Canis familiaris [1]): 38.3 µM
- Heart rate (Canis familiaris [7]): -2%
- Activity (Canis familiaris [2]): 17.8 µM
- Max delta APD95 (Canis familiaris [3]): 26%
- Blood pressure (Canis familiaris [8]): 6%
- Max delta FRP (Canis familiaris [4]): 29%

Compound: C[n+]1ccn(CC(O)c2ccc(NS(=O)(=O)C(F)(F)F)cc2)c1 (configuration not stated)
- Activity (Canis familiaris [5]): Not recorded
- Activity (Canis familiaris [6]): Not recorded
- Max delta APD95 (Canis familiaris [3]; Canis lupus familiaris): Minimal effects
- Max delta FRP (Canis familiaris [4]; [15]): Minimal effects

Compound: CC[n+]1ccn(CC(=O)c2ccc(NS(C)(=O)=O)cc2)c1.[Cl-]
- Activity (Canis familiaris [1]): 49.4 µM
- Activity (Canis familiaris [2]): 28.2 µM
- Max delta APD95 (Canis familiaris [3]): 26%
- Max delta FRP (Canis familiaris [4]): 26%

Compound: C[n+]1ccn(CC(O)c2ccc(NS(C)(=O)=O)cc2)c1 (configuration not stated)
- Activity (Canis familiaris [1]): 0.6 µM
- Activity (Canis familiaris [2]): 8.7 µM
- Max delta APD95 (Canis familiaris [3]): 55%
- Max delta FRP (Canis familiaris [4]): 24%

Compound: CCCCCCC[n+]1ccn(CC(=O)c2ccc(NS(C)(=O)=O)cc2)c1.[Br-]
- Activity (Canis familiaris [5]): Not recorded
- Activity (Canis familiaris [9]): 9 µM
- Max delta APD95 (Canis familiaris [3]): 21%
- Max delta FRP (Canis familiaris [4]): 14%

Compound: CCCCCCC[N+](CC)(CC)CCCCc1ccc(Cl)cc1.O=P([O-])(O)O [CLOFILIUM PHOSPHATE]
- Activity (Canis familiaris [5]): Not recorded
- No. effective (Canis familiaris [10]): 7
- Heart rate (Canis familiaris [11]): -12%
- Blood pressure (Canis familiaris [12]): 2%
- Heart rate (Canis familiaris [7]): -18%
- Min effective dose (Canis familiaris [13]): 0.63
- Max delta APD95 (Canis familiaris [3]): 39%
- Activity (Canis familiaris [14]): 0.26 µM
- Blood pressure (Canis familiaris [8]): -4%
- Max delta FRP (Canis familiaris [4]): 7%
